Reference: ChEMBL document CHEMBL3352136, “Vinylated linear P2 pyrimidinyloxyphenylglycine based inhibitors of the HCV NS3/4A protease and corresponding macrocycles” (Bioorg Med Chem, 2014)
Converted amounts (≈) assume the structure as drawn. Each block holds one compound with its values, some of them ahead of it.

Columns and labels:
[1] = tested on: Hepatitis C virus; assay: Antiviral activity against HCV genotype 1b infected in human Huh-7 cells by firefly luciferase assay; format: functional, cell-based, Hepacivirus hominis
How it was run: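 Huh-7 cells carrying a subgenomic HCV genotype 1b replicon with firefly luciferase reporter; EC50 derived from luciferase signal.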

[2] = target: Hepatitis C virus serine protease, NS3/NS4A (Hepatitis C virus, UniProt A3EZI9+D2K2A8); assay: (§1) Inhibition of HCV genotype 1a NS3/4A protease using Ac-DED(Edans)EEAbu-psi[COO]ASK(Dabcyl)-NH2 as substrate by FRET assay; parameters: species or system Hepatitis C virus subtype 1a
How it was run: (§2)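 Full-length NS3/4A (protease–helicase/NTPase, genotype 1a) measured by FRET. Buffer: 50 mM HEPES pH 7.5, 10 mM DTT, 40% glycerol, 0.1% n-octyl-β-D-glucoside, 3.3% DMSO. Ki values derived.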

[3] = tested on: Hepatitis C virus; assay: Antiviral activity against HCV genotype 1a; format: functional, Hepacivirus hominis; details: subtype 1a
[4] = (§3) Half life in human liver microsomes preincubated for 5 mins by LC/MS/MS analysis; format: ADME; details: liver microsomes
How it was run: (§4)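 Compound at 1 µM preincubated 5 min at 37 °C with pooled human liver microsomes (0.5 mg/mL) in 0.1 M potassium phosphate pH 7.4. Reaction started with NADPH (1 mM final) and stopped at 0, 5, 15 and 40 min with ice-cold acetonitrile containing internal standard. LC/MS/MS read-out. ln(% remaining) regressed linearly on time; t1/2 and Clint derived assuming first-order kinetics. Dextromethorphan (3 µM) and midazolam (5 µM) served as CYP2D6/CYP3A4 controls.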

[5] = Solubility of the compound in PBS after 2 hrs by LC-MS/MS analysis; format: physicochemical
How it was run: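 DMSO stock (10 mM) added to PBS to 1% final DMSO, rotated in glass vials 2 h at 37 °C. Centrifuged 10,000g for 30 min, then supernatant quantified by LC–MS/MS. Upper detection limit 100 µM.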

[6] = Apparent permeability from apical to basolateral side in human Caco2 cells; format: ADME, cell-based; details: Caco-2
How it was run: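 Caco-2 monolayers on polycarbonate filter inserts, cells kept in 90% air/10% CO2. Compound diluted from 10 mM DMSO stock to 10 µM (final DMSO 0.1%) in FASSIF pH 7.4 on apical donor side. Receiver is HBSS pH 7.4 with 1% (w/v) BSA. Run at 37 °C with 500 rpm stirring. Receiver sampled at 15, 30 and 60 min, donor sampled at 60 min for mass balance. Membrane integrity checked afterwards, LC/MS/MS read-out, at least triplicates.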

[7] = (§5) Intrinsic clearance in human liver microsomes preincubated for 5 mins by LC/MS/MS analysis; format: ADME; details: liver microsomes; how it was run: as §4
[8] = tested on: Liver microsome; assay: as §3; format: ADME; details: microsomes; how it was run: as §4
[9] = target: Hepatitis C virus serine protease, NS3/NS4A (Hepatitis C virus, UniProt A3EZI9+D2K2A8, A156T); assay: Inhibition of HCV NS3/4A protease A156T mutant using Ac-DED(Edans)EEAbu-psi[COO]ASK(Dabcyl)-NH2 as substrate by FRET assay; parameters: species or system Hepacivirus hominis
[10] = tested on: Liver microsome; assay: as §5; format: ADME; details: microsomes, 5 min; how it was run: as §4
[11] = target: Hepatitis C virus serine protease, NS3/NS4A (Hepatitis C virus, UniProt A3EZI9+D2K2A8, D168V); assay: Inhibition of HCV NS3/4A protease D168V mutant using Ac-DED(Edans)EEAbu-psi[COO]ASK(Dabcyl)-NH2 as substrate by FRET assay; parameters: species or system Hepacivirus hominis
[12] = target: Hepatitis C virus serine protease, NS3/NS4A (Hepatitis C virus, UniProt A3EZI9+D2K2A8, R155K); assay: Inhibition of HCV NS3/4A protease R155K mutant using Ac-DED(Edans)EEAbu-psi[COO]ASK(Dabcyl)-NH2 as substrate by FRET assay; parameters: species or system Hepacivirus hominis
[13] = target: Hepatitis C virus serine protease, NS3/NS4A (Hepatitis C virus, UniProt D2K2A8+A3EZI9); assay: as §1; parameters: species or system Hepatitis C virus subtype 1a; how it was run: as §2

EC50 [1]: > 10000 nM | Ki [2]: 33 nM
SMILES: C=CCCCS(=O)(=O)NC(=O)c1ccccc1NC(=O)[C@H](NC(=O)[C@@H](NC(=O)OC(C)(C)C)C(C)(C)C)c1ccc(Oc2cc(OC)nc(-c3ccccc3)n2)c(C=C)c1

Ki [2]: 220 nM
SMILES: C=CCCCS(=O)(=O)NC(=O)c1ccccc1NC(=O)[C@@H](NC(=O)OC(C)(C)C)c1ccc(Oc2cc(C=C)nc(-c3ccccc3)n2)cc1

Ki [2]: 40 nM | EC50 [3]: 350 nM
SMILES: CCC[C@H](NC(=O)C1[C@H]2CCC[C@H]2CN1C(=O)[C@@H](NC(=O)[C@@H](NC(=O)c1cnccn1)C1CCCCC1)C(C)(C)C)C(=O)C(=O)NC1CC1 (stereo partly specified)

SMILES: COc1cc(Oc2ccc(C3NC(=O)[C@H](NC(=O)OC(C)(C)C)CCCCC/C=C/CCCS(=O)(=O)NC(=O)c4ccccc4NC3=O)cc2)nc(-c2ccccc2)n1 (stereo in doubt; 29L)
half-life [4]: 16 min | solubility at 2 h [5]: 51 µM (≈ 42.2 µg/mL) | Ki [2]: 110 nM | Papp [6]: 0.35 ×10⁻⁶ cm/s | microsomal CLint [7]: 87 µL/min/mg

Ki [2]: 630 nM
SMILES: COc1cc(Oc2ccc3cc2/C=C/CCS(=O)(=O)NC(=O)c2ccccc2NC(=O)[C@H]3NC(=O)[C@@H](NC(=O)OC(C)(C)C)C(C)(C)C)nc(-c2ccccc2)n1

SMILES: COc1cc(Oc2ccc(C3NC(=O)[C@H](NC(=O)OC(C)(C)C)CCCCC/C=C/CCCS(=O)(=O)NC(=O)c4ccccc4NC3=O)cc2)nc(-c2ccccc2)n1 (single isomer, unassigned; diastereomer 2)
t1/2 [8]: 10 min | EC50 [1]: 15000 nM | Ki [9]: 160 nM | Ki [2]: 80 nM | Papp [6]: 0.15 ×10⁻⁶ cm/s | microsomal intrinsic clearance [10]: 137 µL/min/mg | Ki [11]: 600 nM | Ki [12]: 220 nM

Ki [2]: 300 nM
SMILES: C=CCCCS(=O)(=O)NC(=O)[C@H](CCC)NC(=O)[C@@H]1C[C@@H](Oc2cc(-c3ccccc3)nc3cc(OC)ccc23)CN1C(=O)[C@@H](NC(=O)OC(C)(C)C)C(C)(C)C

half-life [4]: 83 min | EC50 [1]: > 10000 nM | solubility at 2 h [5]: 66 µM (≈ 55.5 µg/mL) | Ki [2]: 26 nM | Papp A→B [6]: 1.7 ×10⁻⁶ cm/s | microsomal CLint [7]: 17 µL/min/mg
SMILES: C=CCCCS(=O)(=O)NC(=O)c1ccccc1NC(=O)[C@@H](NC(=O)[C@@H](NC(=O)OC(C)(C)C)C(C)(C)C)c1ccc(Oc2cc(OC)nc(-c3ccccc3)n2)c(C=C)c1

Ki [2]: 1570 nM
SMILES: C=CCCCS(=O)(=O)NC(=O)[C@H](CCC)NC(=O)[C@H]1NC(=O)[C@H](C(C)(C)C)NC(=O)OCC/C=C/c2cc(nc(-c3ccccc3)n2)Oc2ccc1cc2

half-life [4]: 16 min | solubility at 2 h [5]: 93 µM (≈ 65.3 µg/mL) | Ki [2]: 600 nM | Papp A→B [6]: 4 ×10⁻⁶ cm/s | microsomal CLint [7]: 86 µL/min/mg
SMILES: C=CCCCS(=O)(=O)NC(=O)c1ccccc1NC(=O)[C@@H](NC(=O)OC(C)(C)C)c1ccc(Oc2cc(OC)nc(-c3ccccc3)n2)cc1

Ki [2]: 0.36 nM | EC50 [3]: 7.8 nM
SMILES: COc1ccc2c(O[C@@H]3C[C@H]4C(=O)N[C@]5(C(=O)NS(=O)(=O)C6CC6)C[C@H]5/C=C\CCCCN(C)C(=O)[C@@H]4C3)cc(-c3nc(C(C)C)cs3)nc2c1C

Ki [2]: 830 nM
SMILES: COc1ccc2c(O[C@@H]3C[C@@H](C(=O)Nc4ccccc4C(=O)NS(=O)(=O)c4ccccc4)N(C(=O)[C@@H](NC(=O)OC(C)(C)C)C(C)(C)C)C3)cc(-c3ccccc3)nc2c1

Ki [2]: 0.05 nM | EC50 [3]: 5 nM
SMILES: CC[C@@H]1C[C@]1(NC(=O)[C@@H]1C[C@@H]2CN1C(=O)[C@H](C(C)(C)C)NC(=O)OCC(C)(C)CCCCc1cccc3c1CN(C3)C(=O)O2)C(=O)NS(=O)(=O)C1CC1

half-life [4]: 23 min | solubility at 2 h [5]: 91 µM (≈ 77.8 µg/mL) | Ki [2]: 230 nM | Papp A→B [6]: 0.22 ×10⁻⁶ cm/s | microsomal CLint [7]: 60 µL/min/mg
SMILES: C=CCCCCC[C@H](NC(=O)OC(C)(C)C)C(=O)N[C@H](C(=O)Nc1ccccc1C(=O)NS(=O)(=O)CCCC=C)c1ccc(Oc2cc(OC)nc(-c3ccccc3)n2)cc1

Ki [2]: 660 nM
SMILES: CC(C)(C)OC(=O)N[C@H](C(=O)N[C@@H]1C(=O)Nc2ccccc2C(=O)NS(=O)(=O)CCC/C=C/c2cc(nc(-c3ccccc3)n2)Oc2ccc1cc2)C(C)(C)C

Ki [2]: 2400 nM
SMILES: CCC[C@@H]1NC(=O)[C@@H](NC(=O)[C@@H](NC(=O)OC(C)(C)C)C(C)(C)C)c2ccc(cc2)Oc2cc(nc(-c3ccccc3)n2)/C=C/CCCS(=O)(=O)NC1=O

Ki [2]: 390 nM
SMILES: C=CCCCS(=O)(=O)NC(=O)c1ccccc1NC(=O)[C@H]1NC(=O)[C@H](C(C)(C)C)NC(=O)OCC/C=C/c2cc(nc(-c3ccccc3)n2)Oc2ccc1cc2

Ki [13]: 110 nM
SMILES: COc1cc(Oc2ccc(C3NC(=O)[C@H](NC(=O)OC(C)(C)C)CCCCCCCCCCS(=O)(=O)NC(=O)c4ccccc4NC3=O)cc2)nc(-c2ccccc2)n1 (stereo in doubt; 31L)

Ki [2]: 370 nM
SMILES: C=CCCS(=O)(=O)NC(=O)c1ccccc1NC(=O)[C@@H](NC(=O)OC(C)(C)C)c1ccc(Oc2cc(OC)nc(-c3ccccc3)n2)c(C=C)c1

Ki [2]: 310 nM
SMILES: COc1ccc2c(Oc3ccc([C@H](NC(=O)[C@@H](NC(=O)OC(C)(C)C)C(C)(C)C)C(=O)Nc4ccccc4C(=O)NS(=O)(=O)c4ccccc4)cc3)cc(-c3ccccc3)nc2c1

Ki [2]: 0.3 nM
SMILES: COc1ccc2c(O[C@@H]3C[C@H]4C(=O)N[C@]5(C(=O)O)C[C@H]5/C=C\CCCCC[C@H](NC(=O)OC5CCCC5)C(=O)N4C3)cc(-c3csc(NC(C)C)n3)nc2c1

Ki [2]: 63 nM
SMILES: C=CCCCS(=O)(=O)NC(=O)[C@H](CCC)NC(=O)[C@@H](NC(=O)[C@@H](NC(=O)OC(C)(C)C)C(C)(C)C)c1ccc(Oc2cc(-c3ccccc3)nc3cc(OC)ccc23)c(C=C)c1

Ki [2]: 130 nM
SMILES: COc1cc(Oc2ccc(C3NC(=O)[C@H](NC(=O)OC(C)(C)C)CCCCCCCCCS(=O)(=O)NC(=O)c4ccccc4NC3=O)cc2)nc(-c2ccccc2)n1 (stereo partly specified)

EC50 [1]: 5400 nM
SMILES: C=CCCCS(=O)(=O)NC(=O)c1ccccc1NC(=O)[C@@H](NC(=O)[C@@H](NC(=O)OC(C)(C)C)C(C)(C)C)c1ccc(Oc2cc(-c3ccccc3)nc3cc(OC)ccc23)c(C=C)c1

EC50 [1]: 5400 nM
SMILES: C=CCCCS(=O)(=O)NC(=O)c1ccccc1NC(=O)[C@H](NC(=O)[C@@H](NC(=O)OC(C)(C)C)C(C)(C)C)c1ccc(Oc2cc(-c3ccccc3)nc3cc(OC)ccc23)c(C=C)c1

half-life [4]: 22 min | solubility at 2 h [5]: 33 µM (≈ 26.9 µg/mL) | Ki [2]: 95 nM | Papp A→B [6]: 0.22 ×10⁻⁶ cm/s | microsomal CLint [7]: 64 µL/min/mg
SMILES: C=CCCCS(=O)(=O)NC(=O)c1ccccc1NC(=O)[C@@H](NC(=O)[C@@H](NC(=O)OC(C)(C)C)C(C)(C)C)c1ccc(Oc2cc(OC)nc(-c3ccccc3)n2)cc1

Ki [2]: 14 nM
SMILES: CC(C)(C)NC(=O)N[C@H](C(=O)N1C[C@H]2[C@@H]([C@H]1C(=O)NC(CC1CCC1)C(=O)C(N)=O)C2(C)C)C(C)(C)C (stereo partly specified) [BOCEPREVIR]

solubility at 2 h [5]: 101 µM (≈ 73.5 µg/mL) | Ki [2]: 190 nM | Papp A→B [6]: 1 ×10⁻⁶ cm/s
SMILES: C=CCCCS(=O)(=O)NC(=O)c1ccccc1NC(=O)[C@@H](NC(=O)OC(C)(C)C)c1ccc(Oc2cc(OC)nc(-c3ccccc3)n2)c(C=C)c1

Ki [2]: 110 nM
SMILES: COc1cc(Oc2ccc(C3NC(=O)[C@H](NC(=O)OC(C)(C)C)CCCCCCCCCCS(=O)(=O)NC(=O)c4ccccc4NC3=O)cc2)nc(-c2ccccc2)n1 (single isomer, unassigned; diastereomer 2)

Ki [2]: 1300 nM
SMILES: COc1cc(Oc2ccc3cc2/C=C/CCS(=O)(=O)NC(=O)c2ccccc2NC(=O)[C@H]3NC(=O)OC(C)(C)C)nc(-c2ccccc2)n1

Ki [2]: 220 nM
SMILES: COc1cc(Oc2ccc(C3NC(=O)[C@H](NC(=O)OC(C)(C)C)CCCCC/C=C/CCS(=O)(=O)NC(=O)c4ccccc4NC3=O)cc2)nc(-c2ccccc2)n1 (stereo partly specified)

Ki [2]: 110 nM
SMILES: C=CCCCS(=O)(=O)NC(=O)c1ccccc1NC(=O)[C@@H](NC(=O)[C@@H](NC(=O)OCCC=C)C(C)(C)C)c1ccc(Oc2cc(C=C)nc(-c3ccccc3)n2)cc1
